Laboratory results taken from ChEMBL document CHEMBL4819033, “Synthesis of Bioactive Diarylheptanoids from Alpinia officinarum and Their Mechanism of Action for Anticancer Properties in Breast Cancer Cells” (J Nat Prod, 2021).
Calls of active or inactive are those of the source. No cut-off for these calls is given here.

Columns and labels:
MCF7 [1] = experiment: Antiproliferative activity against human MCF7 cells assessed as reduction in cell viability after 72 hrs by MTT assay; format: functional, cell-based; conditions: for IC50: MCF7, 72 h
Outline: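 MCF-7 cells (DMEM, 10% FBS, 37 °C, 5% CO2) seeded 5 × 10³/well, left overnight, then exposed to compounds (0−50 μM) for 72 h. MTT added to 0.5 mg/mL final; formazan solubilised overnight with 10% SDS in 0.01 N HCl, absorbance at 570 nm. IC50 taken relative to vehicle (0.1% DMSO) as 100% survival. Triplicate determinations, three independent experiments; paclitaxel as positive control.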

MCF7 [2] = experiment: Inhibition of colony formation in human MCF7 cells incubated for 10 days by crystal violet staining based assay; format: functional, cell-based; conditions: dose 1-5 µM, time 10.0 day
Outline: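 Clonogenic survival: MCF-7 cells, 1 × 10³ per well, seeded overnight, then grown with 1, 2.5 or 5 μM in complete medium for 10 days. Colonies fixed with MeOH, stained with 0.5% crystal violet in 1:1 MeOH–water, counted. Surviving fraction corrected for plating efficiency, relative to vehicle; triplicates, three repeats.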

MCF7 [3] = experiment: Induction of apoptosis in human MCF7 cells assessed as increase in sub-G1 cell population at 10 uM after 48 hrs by propidium iodide/RNase A staining based flow cytometric analysis (reference value: 5.4 +/- 2.1 %); format: functional
MCF7 [4] = experiment: Induction of ROS generation in human MCF7 cells at 5 to 10 uM incubated for 6 hrs by DCFH-DA dye based flow cytometric analysis; format: functional, cell-based; conditions: dose 5-10 µM
Outline: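 MCF-7 cells (1 × 10⁵/well) loaded with DCFH-DA (10 μM, 30 min), washed, then exposed to 5 or 10 μM for various periods (6 h quantified); H2O2 100 μM as positive control. DCF green fluorescence (ex 480/em 530 nm) read by flow cytometry, expressed as fold of vehicle. Three repeats in triplicate.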

MCF7 [5] = experiment: Induction of cell cycle arrest in human MCF7 cells assessed as accumulation at G2 phase at 5 to 10 uM incubated for 24 hrs by propidium iodide/RNase A staining based flow cytometry; format: functional; conditions: dose 5-10 µM
Outline: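 For the cell cycle, MCF-7 cells were exposed to vehicle, 5 or 10 μM for 24 h, stained with PI/RNase in 0.1% sodium citrate containing Triton X-100, and phase distribution was quantified by flow cytometry. Three experiments, each in triplicate.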

MCF7 [6] = experiment: Induction of apoptosis in human MCF7 cells assessed as increase in sub-G1 cell population at 5 uM after 48 hrs by propidium iodide/RNase A staining based flow cytometric analysis (reference value: 5.4 +/- 2.1 %); format: functional
U2OS = experiment: Antiproliferative activity against human U2OS cells assessed as reduction in cell viability after 72 hrs by MTT assay; format: functional, cell-based
Outline: (§1)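 U2-OS (ATCC) or INT-407 cells, cultured in DMEM with 10% FBS at 37 °C, 5% CO2, assayed by MTT reduction under the conditions used for MCF-7: 72 h exposure, absorbance at 570 nm, viability relative to 0.1% DMSO vehicle control; INT-407 tested up to 50 μM.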

MCF7 [7] = experiment: Induction of ROS generation in human MCF7 cells at 5 to 10 uM up to 3 hrs by DCFH-DA dye based flow cytometric analysis; format: functional, cell-based; conditions: dose 5-10 µM, time hrs <=3
[8] = Antiproliferative activity against human INT-407 cells assessed as reduction in cell viability up to 50 uM after 72 hrs by MTT assay; format: cell-based; conditions: intestine 407, 72 h; outline: as §1
MCF7 [9] = experiment: Induction of lysosomal membrane permeabilization in human MCF7 cells after 6 hrs by AO staining based flow cytometry; format: functional, cell-based; conditions: dose 5-10 µM
Outline: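 MCF-7 cells treated at 5 or 10 μM (0−10 μM) for various periods, washed with PBS, then stained with acridine orange (10 μM, 15 min, 37 °C) and analysed by flow cytometry. LMP measured from green-channel MFI at 6 h as fold of vehicle; five repeats in triplicate.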

MCF7 [10] = experiment: Induction of lysosomal membrane permeabilization in human MCF7 cells at 5 to 10 uM […] by AO staining based flow cytometry; format: functional, cell-based; conditions: dose 5-10 µM
MCF7 [11] = experiment: Induction of mitochondrial membrane potential loss in human MCF7 cells incubated for 6 hrs by JC1 staining based flow cytometry; format: functional, cell-based; conditions: dose 5-10 µM
Outline: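 JC-1 assay: MCF-7 cells (1 × 10⁵/well) treated at 5 or 10 μM (legend gives 6 h, methods 8 h), stained with JC-1 (5 μg/mL) for 30 min, trypsinised, and analysed by flow cytometry. MMP loss scored from the drop in red fluorescence MFI as fold of vehicle; CCCP 10 μM as positive control. Five repeats in triplicate.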

Compound	Activity (MCF7 [1])	IC50 (MCF7 [1]) [µM]	inhibition (MCF7 [2])	Activity (MCF7 [3]) [%]	Activity (MCF7 [4])	Activity (MCF7 [5])	Activity (MCF7 [6]) [%]	IC50 (U2OS) [µM]	Activity (MCF7 [7])	Activity [8]	Activity (MCF7 [9])	Activity (MCF7 [10])	Activity (MCF7 [11])
COc1cc(CC[C@@H](O)CC(=O)CCc2ccccc2)ccc1O	Dose-Dependent Effect	> 50	–	–	–	–	–	–	–	–	–	–	–
COc1cc(CC[C@H](O)CC(=O)CCc2ccccc2)ccc1O	Dose-Dependent Effect	> 50	–	–	–	–	–	–	–	–	–	–	–
COc1cc(CC/C=C/C(=O)CCc2ccccc2)ccc1O	Dose-Dependent Effect	3.9	Dose-Dependent Effect	27.5	Active	Active	16.3	10.7	inactive	Non-Toxic	Dose-Dependent Effect	inactive	Dose-Dependent Effect
